Measured values as given in PMC3737387 (Nuclear medicine and biology, 2013).
Several values for one entry are separate records, joined by “and”; a condition that tells them apart may be missing. Identical values can stand only once.

Legend:
[1] = tested on: FAAH; conditions: Phase II crossover study, pain associated with osteoarthritis; cited from earlier work
[2] = tested on: FAAH; conditions: URB597 2 mg/kg ip; cited from earlier work
[3] = tested on: FAAH; conditions: rodents; cited from earlier work
[4] = tested on: FAAH; conditions: previously reported; cited from earlier work
[5] = HPLC analysis of plasma metabolites; format: in vivo; conditions: rat
Summary of the method: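 Heparinized rat trunk blood is centrifuged, and the plasma is acidified with 20% (v/v) of 50% aqueous acetic acid. It is loaded onto an HLB capture column, eluted with 1% acetonitrile (2 mL/min, 4 min), then backflushed with 60% acetonitrile/water + 0.1 N ammonium formate (pH 4) onto C18. Detection is by coincidence-mode radio-flow. Eluent switches to 100% ethanol after the parent to detect lipophilic metabolites. Peaks are decay-corrected and integrated.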

[6] = Ex vivo biodistribution of [^11C]PF-04457845 in conscious rat brain and plasma; conditions: for Ex vivo biodistribution, Cerebellum / Ex vivo biodistribution, Cortex / Ex vivo biodistribution, Hypothalamus / Ex vivo biodistribution, Plasma / Ex vivo biodistribution, Rest of Brain: n = 4
[7] = molecular target: T1, FAAH (Rattus norvegicus, UniProt P97612); assay: Irreversible binding of [^11C]PF-04457845 to FAAH in the rat brain; format: in vivo
T1 sequence (P97612 1-579): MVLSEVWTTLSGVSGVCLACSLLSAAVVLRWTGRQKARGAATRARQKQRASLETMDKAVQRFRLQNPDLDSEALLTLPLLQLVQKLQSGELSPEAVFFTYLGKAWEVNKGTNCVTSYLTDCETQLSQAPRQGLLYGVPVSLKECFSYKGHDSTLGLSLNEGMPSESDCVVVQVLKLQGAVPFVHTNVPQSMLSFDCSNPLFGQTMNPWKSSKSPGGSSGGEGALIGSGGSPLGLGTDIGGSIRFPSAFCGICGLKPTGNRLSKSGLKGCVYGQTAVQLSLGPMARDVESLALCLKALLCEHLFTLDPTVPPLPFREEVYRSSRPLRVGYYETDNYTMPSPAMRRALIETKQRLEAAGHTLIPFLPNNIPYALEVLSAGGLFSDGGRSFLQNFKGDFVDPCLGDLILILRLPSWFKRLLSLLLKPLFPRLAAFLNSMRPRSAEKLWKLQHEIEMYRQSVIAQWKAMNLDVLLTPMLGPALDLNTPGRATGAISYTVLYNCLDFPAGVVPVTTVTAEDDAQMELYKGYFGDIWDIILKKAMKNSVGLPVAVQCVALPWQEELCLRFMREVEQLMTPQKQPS

[8] = molecular target: T1, FAAH; assay: Pharmacological blocking of [^11C]PF-04457845 uptake in rat brain; format: in vivo; conditions: control vs URB597 (2 mg/kg ip) pretreated group; 40 min post injection
[9] = tested on: FAAH; conditions: rodents, cited from earlier work

O=C(Nc1cccnn1)N1CCC(=Cc2cccc(Oc3ccc(C(F)(F)F)cn3)c2)CC1 [PF-04457845]
analgesic effect [1]: did not induce an analgesic effect | endocannabinoid levels in blood [1]: modulate endocannabinoid levels in blood

NC(=O)c1cccc(-c2cccc(OC(=O)NC3CCCCC3)c2)c1 [URB597, 3′-carbamoyl-[1,1′-biphenyl]-3-yl-cyclohexylcarbamate]
FAAH enzyme inactivated in rodent brains [2]: > 90% and 90%

COc1ccc(NC(=O)Oc2ccc[11c](-c3ccccc3)c2)cc1 [[^11C]1,1′-biphenyl-3-yl-(4-methoxyphenyl)carbamate]
brain uptake [3]: low brain uptake | specific binding [3]: no detectable specific binding

O=[11C](NC1CCCCC1)Oc1ccc(O)c(-c2ccccc2)c1 [[^11C]CURB, [^11C-carbonyl]-6-hydroxy-[1,1′-biphenyl]-3-yl-cyclohexylcarbamate]
level of specific binding [4]: 80%

O=C(Nc1cccnn1)N1CCC(=Cc2cccc(Oc3ccc(C(F)(F)F)cn3)c2)CC1 [[^11C]PF-04457845]
parent radiotracer remaining in plasma ([5]; 15 min post injection): 82% | parent radiotracer remaining in plasma ([5]; 40 min post injection): 73% | parent radiotracer remaining in plasma ([5]; 60 min post injection): 66% | lipophilic metabolite, share of total radioactivity present in plasma ([5]; later time-points): 3 – 3.5% | brain uptake ([6]; conscious rats, tail-vein injection, across regions and time points): 1.2 to 4.4 SUV | Ex vivo biodistribution, Cerebellum ([6]; rat, 2 min post iv injection): 1.87 ± 0.05 SUV | Ex vivo biodistribution, Cortex ([6]; rat, 2 min post iv injection): 2.22 ± 0.06 SUV | Ex vivo biodistribution, Hypothalamus ([6]; rat, 2 min post iv injection): 1.29 ± 0.05 SUV | Ex vivo biodistribution, Plasma ([6]; rat, 2 min post iv injection): 1.03 ± 0.19 SUV | Ex vivo biodistribution, Rest of Brain ([6]; rat, 2 min post iv injection): 1.51 ± 0.08 SUV | Ex vivo biodistribution, Cerebellum ([6]; rat, 15 min post iv injection): 3.17 ± 0.10 SUV | Ex vivo biodistribution, Cortex ([6]; rat, 15 min post iv injection): 3.64 ± 0.24 SUV | Ex vivo biodistribution, Hypothalamus ([6]; rat, 15 min post iv injection): 1.96 ± 0.10 SUV | Ex vivo biodistribution, Plasma ([6]; rat, 15 min post iv injection): 0.33 ± 0.04 SUV | Ex vivo biodistribution, Rest of Brain ([6]; rat, 15 min post iv injection): 2.44 ± 0.07 SUV | Ex vivo biodistribution, Cerebellum ([6]; rat, 40 min post iv injection): 3.56 ± 0.10 SUV | Ex vivo biodistribution, Cortex ([6]; rat, 40 min post iv injection): 4.11 ± 0.30 SUV | Ex vivo biodistribution, Hypothalamus ([6]; rat, 40 min post iv injection): 2.18 ± 0.20 SUV | Ex vivo biodistribution, Plasma ([6]; rat, 40 min post iv injection): 0.12 ± 0.01 SUV | Ex vivo biodistribution, Rest of Brain ([6]; rat, 40 min post iv injection): 2.77 ± 0.24 SUV | Ex vivo biodistribution, Cerebellum ([6]; rat, 60 min post iv injection): 3.42 ± 0.34 SUV | Ex vivo biodistribution, Cortex ([6]; rat, 60 min post iv injection): 3.92 ± 0.37 SUV | Ex vivo biodistribution, Hypothalamus ([6]; rat, 60 min post iv injection): 2.10 ±0.31 SUV | Ex vivo biodistribution, Plasma ([6]; rat, 60 min post iv injection): 0.09 ± 0.03 SUV | Ex vivo biodistribution, Rest of Brain ([6]; rat, 60 min post iv injection): 2.59 ± 0.19 SUV | time at which brain uptake reaches a plateau ([6]; rat, post injection): 40 min | SBR (specific to non-specific binding ratio) to FAAH from extraction studies ([7]; rat whole brain, ([95/5]-1)): > 18 | radioactivity irreversibly bound to brain tissue ([7]; rat, 2 min post injection): 84% | extractable brain radioactivity ([7]; rat, 40 min post injection): 2% | radioactivity in whole brain that is FAAH-bound ([7]; rat, 40 min post injection): > 95% | radioactivity irreversibly bound to brain tissue ([7]; rat, 40 min post injection): 98% | radioactivity bound to brain parenchyma ([7]; rat, after ip pre-treatment with URB597 (2 mg/kg)): 5% | specific to non-specific binding ratio, cerebellum [8]: 3.4 | specific to non-specific binding ratio, cortex [8]: 4.2 | specific to non-specific binding ratio, hypothalamus [8]: 2.5

O=C(Nc1cccnn1)N1CCC(=Cc2cccc(Oc3ccc(OCC[18F])cn3)c2)CC1 [[^18F]PF-9811, 4-(3-((5-(2-[^18F]fluoroethoxy)pyridine-2-yl)oxy)benzylidene)-N-(pyridazin-3-yl)piperidine-1-carboxamide]
brain uptake in the cortex ([9]; 90 min): 0.8 SUV | specific to non-specific binding ratios [9]: 2.3 – 2.6
